The source made the active and inactive calls. No cut-off for these calls is given here.
What was measured:
[1] = AUC (0 to last) in C57BL/6J mouse liver at 0.3 mg/kg, po by LC-MS analysis; type: ADME, organism-based; conditions: in vivo
Procedure, shortened: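 Healthy C57BL/6 mice were dosed once by mouth at 0.3, 1, 3, 10 or 30 mg/kg in 20% HP-β-CD, in groups of 15 per dose. Three mice per group were sacrificed at 0.5, 1, 2, 4 or 7 h, and plasma and liver compound levels were measured by LC–MS. Values were rounded to whole numbers.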

[2] = AUC (0 to last) in cynomolgus monkey plasma at 9 mg/kg, po by LC-MS analysis; type: ADME, organism-based, Macaca fascicularis; design: dose 9 mg/kg, route oral, time 0 - last
Procedure, shortened: (§1)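 Healthy cynomolgus monkeys received single oral doses of 1, 3, 9 and 30 mg/kg, with a 2-week wash-out between doses. Systemic compound concentrations were measured by LC–MS at 0.25, 0.5, 1, 2, 4, 8 and 24 h postdose.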

[3] = test system: Cynomolgus monkey; assay: Proinflammatory activity in cynomolgus monkey plasma assessed as IL-6 levels at 3 mg/kg, po after 24 hrs by Luminex assay (reference value: 80 pg/ml); type: functional, Macaca fascicularis
[4] = test system: Cynomolgus monkey; assay: Induction of G-CSF in cynomolgus monkey plasma at 1 mg/kg, po after 24 hrs by Luminex assay (reference value: 85 pg/ml); type: functional, organism-based; conditions: Macaca fascicularis
Procedure, shortened: (§2)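 Healthy cynomolgus monkeys given single oral doses of 1, 3, 9 and 30 mg/kg, with a 2-week wash-out planned between doses. Systemic cytokine levels in plasma were sampled at 0.5, 1, 2, 4, 9 and 24 h postdose.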

[5] = Hepatic extraction ratio in Sprague-Dawley rat hepatocytes; type: ADME, cell-based, Hepatocyte; conditions: in vivo, in the assay text read “in Sprague-Dawley rat” for “in Sprague-Dawley rat hepatocytes”, read-out: ERH
Procedure, shortened: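 Male Sprague-Dawley rats given 10 mg/kg po as a solution; compound measured in portal vein and systemic circulation to derive the hepatic extraction ratio.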

[6] = Intrinsic clearance in dog liver microsomes assessed per mg protein at 1 uM up to 60 mins; type: ADME, Canis lupus familiaris, microsome; conditions: read-out: CLH
[7] = test system: Cynomolgus monkey; assay: Upregulation of Tlr7 expression in cynomolgus monkey plasma at 3 mg/kg, po after 24 hrs by Fluidigm RT-qPCR analysis (reference value: 1.8); type: functional, Macaca fascicularis
[8] = test system: Cynomolgus monkey; assay: Induction of ISG response in cynomolgus monkey plasma assessed as upregulation of Mx1 mRNA expression at 30 mg/kg, po after 24 hrs by Fluidigm RT-qPCR analysis (reference value: 1); type: functional, Macaca fascicularis
Procedure, shortened: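 Cynomolgus monkeys, single oral doses of 1, 3, 9 and 30 mg/kg with a planned 2-week wash-out between doses. Systemic ISG (ISG15, Mx1, OAS1) mRNA was measured by Fluidigm RT-qPCR at 1, 2, 4, 8 and 24 h postdose.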

[9] = Metabolic stability in human liver microsomes assessed as compound metabolized at 1 uM after 15 mins; type: ADME, microsome; conditions: read-out: Drug metabolism
Procedure, shortened: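 Mouse (M) or human (H) liver microsomes incubated with compound at 1 μM; percent metabolized after 15 min.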

[10] = Selectivity index, ratio of compound concentration causing induction of AST level in primary human hepatocytes infected with HBV genotype C for 12 days followed by exposure to conditioned supernatant from at 5 uM compound treated PBMCs measured after 42 days to Agonist activity at human TLR7 expressed in HEK293 cells
[11] = test system: Liver; assay: Anti-inflammatory activity in C57BL/6J mouse liver assessed as IL-10 levels at 0.3 mg/kg, po by multiplex assay (reference value: 2 pg/g); type: functional
Procedure, shortened: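 Mice (C57BL/6) got a single oral dose of 0.3–30 mg/kg in 20% HP-β-CD, in groups of 15. Three per group were sacrificed at 0.5, 1, 2, 4 or 7 h, and liver cytokines were measured by multiplex. Values were rounded to the nearest multiple of 5.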

[12] = Cmax in C57BL/6J mouse plasma at 30 mg/kg, po by LC-MS analysis; type: ADME, organism-based; design: dose 30 mg/kg, route oral
Procedure, shortened: (§3)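 Healthy C57BL/6 mice, groups of 15, given a single oral dose (0.3, 1, 3, 10 or 30 mg/kg) in 20% HP-β-CD. Blood drawn at 0.5 h. Three mice per group sacrificed at 0.5, 1, 2, 4 or 7 h, and compound in plasma and liver measured by LC−MS. Values rounded to whole numbers.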

[13] = test system: Cynomolgus monkey; assay: Effect on cytokine profile in cynomolgus monkey plasma assessed as IL-12P70 levels at 3 mg/kg, po after 24 hrs by Luminex assay (reference value: 2.17 pg/ml); type: functional, organism-based; conditions: Macaca fascicularis; procedure, shortened: as §2
[14] = test system: Cynomolgus monkey; assay: Effect on cytokine profile in cynomolgus monkey plasma assessed as IL-12P70 levels at 9 mg/kg, po after 24 hrs by Luminex assay (reference value: 2.17 pg/ml); type: functional, Macaca fascicularis; procedure, shortened: as §2
[15] = Cmax in C57BL/6J mouse liver at 1 mg/kg, po by LC-MS analysis; type: ADME, organism-based; design: dose 1 mg/kg, route oral; procedure, shortened: as §3
[16] = AUC (0 to last) in cynomolgus monkey plasma at 3 mg/kg, po by LC-MS analysis; type: ADME, organism-based, Macaca fascicularis; design: dose 3 mg/kg, time 0 - last, route oral; procedure, shortened: as §1
[17] = test system: Liver; assay: Proinflammatory activity in C57BL/6J mouse liver assessed as CXCL-1 levels at 10 mg/kg, po by multiplex assay (reference value: 25 pg/g); type: functional
[18] = test system: Liver; assay: Effect on cytokine profile in C57BL/6J mouse liver assessed as IFNgamma levels at 0.3 mg/kg, po by multiplex assay; type: functional, organism-based
Procedure, shortened: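 Single oral gavage in 20% HP-β-CD to healthy C57BL/6 mice, groups of 15 at 0.3, 1, 3, 10 or 30 mg/kg. Three mice per group sacrificed at 0.5, 1, 2, 4 or 7 h. Plasma and liver cytokines by multiplex, maximum level reported, rounded to nearest multiple of 5.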

[19] = test system: Plasma; assay: Proinflammatory activity in C57BL/6J mouse plasma assessed as IL-6 levels at 10 mg/kg, po by multiplex assay (reference value: 505 pg/ml); type: functional
[20] = Cmax in Sprague-Dawley rat liver at 10 mg/kg, po; type: ADME, organism-based; design: dose 10 mg/kg, route oral
Procedure, shortened: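 Male Sprague-Dawley rats given 10 mg/kg po as a solution. Compound measured in portal vein, systemic plasma and liver. Cmax taken from concentration–time profiles.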

[21] = test system: Cynomolgus monkey; assay: Effect on cytokine profile in cynomolgus monkey plasma assessed as IL-15 levels at 30 mg/kg, po after 24 hrs by Luminex assay (reference value: 20 pg/ml); type: functional, Macaca fascicularis; procedure, shortened: as §2
[22] = Stability in rat hepatocytes assessed compound turnover at 1 uM after 60 mins; type: ADME, cell-based, Hepatocyte; conditions: read-out: Drug metabolism
[23] = test system: Plasma; assay: Proinflammatory activity in C57BL/6J mouse plasma assessed as IL-1beta levels at 10 mg/kg, po by multiplex assay (reference value: 60 pg/ml); type: functional
[24] = molecular target: TLR7 and TLR8 (Homo sapiens) (UniProt Q9NYK1+Q9NR97); assay: Agonist activity at TLR7/8 in human PBMCs co-cultured with primary human hepatocytes infected with HBV genotype C for 12 days assessed as increase in IL-1Ra levels up to 5 uM measured after 42 days
[25] = Protein binding in human plasma fraction at 5 uM after 4.5 hrs LC-MS/MS-based rapid equilibrium dialysis method; type: ADME, cell-free; conditions: read-out: PPB (converted)
[26] = test system: Plasma; assay: Proinflammatory activity in C57BL/6J mouse plasma assessed as CXCL-1 levels at 0.3 mg/kg, po by multiplex assay (reference value: 230 pg/ml); type: functional
[27] = Cmax in C57BL/6J mouse plasma at 1 mg/kg, po by LC-MS analysis; type: ADME, organism-based; design: dose 1 mg/kg, route oral; procedure, shortened: as §3
[28] = Protein binding in dog plasma fraction at 5 uM after 4.5 hrs LC-MS/MS-based rapid equilibrium dialysis method; type: ADME, cell-free, Canis lupus familiaris; conditions: read-out: PPB (converted)

CCC[C@@H](CCO)Nc1nc(N)nc2c(F)cccc12
AUClast [1]: 25 ng·h/g
AUC(0-t) [2]: 4050 ng·h/mL
Activity [3]: 200 pg/mL
Activity [4]: Below limit of detection
hepatic extraction ratio [5]: 0.74
microsomal CLint at 1 µM [6]: 21 µL/min/mg
fold change (FC) [7]: 5.1
fold change (FC) [8]: 65
metabolised at 0.25 h, 1 µM [9]: 43%
Ratio [10]: 25
Activity [11]: 730 pg/g
Cmax [12]: 813 ng/mL
Activity [13]: Below limit of detection
Activity [14]: 3.8 pg/mL
Cmax [15]: 188 ng/g
AUC(0-t) [16]: 383 ng·h/mL
Activity [17]: 48485 pg/g
Activity [18]: Below limit of detection
Activity [19]: >10000 pg/mL
Cmax [20]: 285 ng/g
Activity [21]: 85 pg/mL
metabolised at 1 h, 1 µM [22]: 96%
Activity [23]: 55 pg/mL
Activity [24]: Active
fraction unbound at 4.5 h, 5 µM [25]: 0.34
Activity [26]: 2180 pg/mL
Cmax [27]: 9 ng/mL
fraction unbound at 4.5 h, 5 µM [28]: 0.59

From ChEMBL document CHEMBL4130635, “2,4-Diaminoquinazolines as Dual Toll-like Receptor (TLR) 7/8 Modulators for the Treatment of Hepatitis B Virus” (J Med Chem, 2018)
